Assay [1] has as its target T1, Aurora kinase A (Homo sapiens) (UniProt O14965).
T1 sequence (whole entry): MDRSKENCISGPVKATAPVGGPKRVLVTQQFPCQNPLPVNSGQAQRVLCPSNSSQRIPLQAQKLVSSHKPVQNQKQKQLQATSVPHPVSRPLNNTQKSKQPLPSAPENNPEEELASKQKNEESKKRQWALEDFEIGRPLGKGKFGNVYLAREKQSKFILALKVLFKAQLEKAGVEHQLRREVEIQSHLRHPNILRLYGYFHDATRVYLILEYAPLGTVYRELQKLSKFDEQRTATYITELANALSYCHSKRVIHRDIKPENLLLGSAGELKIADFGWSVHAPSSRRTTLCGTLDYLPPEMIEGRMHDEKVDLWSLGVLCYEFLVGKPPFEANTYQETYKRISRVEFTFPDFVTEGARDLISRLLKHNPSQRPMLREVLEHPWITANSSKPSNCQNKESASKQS
Briefly: Inhibition of Aurora A in human MDA-MB-231 cells assessed as reduction in Histone H3 phosphorylation incubated for 24 hrs by Western blot analysis. Format: cell-based. The conditions noted are these: dose 1-4 µM. An outline of the steps: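 MDA-MB-231 cells exposed to DMSO or drug at set concentrations for 24 h. Western blot for phospho-Aurora A at Thr288 or phospho-histone H3 at Ser10, with total Aurora A, histone H3 and GAPDH antibodies also used. Bands quantified by densitometry.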
In general terms: A western blot detects proteins with antibodies after separation by electrophoresis.

Assay [2] relates to MDA-MB-231. Briefly: Induction of cell cycle arrest in human MDA-MB-231 cells assessed as S phase accumulation at 2 uM incubated for 24 hrs by PI staining based flow cytometry analysis (reference value: 38.65 %). In kind it is functional. On the technique in general: Flow cytometry measures light scatter and fluorescence of single cells or particles in a stream.
For assay [3], the system named is MDA-MB-231. Briefly: Induction of cell cycle arrest in human MDA-MB-231 cells assessed as S phase accumulation at 4 uM incubated for 24 hrs by PI staining based flow cytometry analysis (reference value: 38.65 %). Format: functional.
For assay [4], the system named is MDA-MB-231. Briefly: Induction of apoptosis in human MDA-MB-231 cells assessed as early apoptotic cells at 1 uM incubated for 48 hrs by annexin V-FITC and PI staining based flow cytometry analysis (reference value: 3.90 %). In kind it is functional.
The test system of assay [5] is MDA-MB-231. The assay can be described thus: Induction of apoptosis in human MDA-MB-231 cells assessed as late apoptotic cells at 1 uM incubated for 48 hrs by annexin V-FITC and PI staining based flow cytometry analysis (reference value: 2.52 %). In kind it is functional.
In assay [6] the test system is MDA-MB-231. The assay can be described thus: Induction of apoptosis in human MDA-MB-231 cells assessed as late apoptotic cells at 2 uM incubated for 48 hrs by annexin V-FITC and PI staining based flow cytometry analysis (reference value: 2.52 %). Format: functional.
The test system of assay [7] is MDA-MB-231. Briefly: Induction of apoptosis in human MDA-MB-231 cells assessed as necrotic cells at 2 uM incubated for 48 hrs by annexin V-FITC and PI staining based flow cytometry analysis (reference value: 3.08 %). In kind it is functional.
The subject of assay [8] is MDA-MB-231. The assay can be described thus: Induction of apoptosis in human MDA-MB-231 cells assessed as late apoptotic cells at 4 uM incubated for 48 hrs by annexin V-FITC and PI staining based flow cytometry analysis (reference value: 2.52 %). In kind it is functional.
The test system of assay [9] is MDA-MB-231. Briefly: Induction of apoptosis in human MDA-MB-231 cells assessed as necrotic cells at 4 uM incubated for 48 hrs by annexin V-FITC and PI staining based flow cytometry analysis (reference value: 3.08 %). Format: functional.
For assay [10], the system named is MDA-MB-231. Briefly: Induction of apoptosis in human MDA-MB-231 cells. The following applies: dose 1-4 µM. In kind it is functional, cell-based.

The results in this text go back to ChEMBL document CHEMBL4765263, “Design, synthesis, biological evaluation of 6-(2-amino-1H-benzo[d]imidazole-6-yl)quinazolin-4(3H)-one derivatives as novel anticancer agents with Aurora kinase inhibition” (Eur J Med Chem, 2020).

Consider `CCC(=O)Nc1nc2ccc(-c3ccc4ncn(CCN5CCOCC5)c(=O)c4c3)cc2[nH]1`, for which the inhibition entry in [1] was “Dose-dependent effect”. Moreover, the Activity in [2] was 25.43%; in assay [3] it was 6.99%; in [4], 4.27%; in [5], 2.71%; in [6], 8.25%; in assay [7], 11.9%. The Activity is 15.41% in [8], 15.91% in [9] and “Dose-dependent effect” in [10].
